Laboratory results: ChEMBL document CHEMBL1137541, “[(2-Phenylindol-3-yl)methylene]propanedinitriles inhibit the growth of breast cancer cells by cell cycle arrest in G(2)/M phase and apoptosis” (Bioorg Med Chem, 2007)
Calls of active or inactive are those of the source. The calls are words filed in the database; no cut-off is given here.

Columns and labels:
[1] = system: HL-60 (Homo sapiens); assay: Induction of apoptosis in human HL-60 cells assessed as increase in caspase 3 activation at 1 uM after 24 hrs
[2] = system: MCF7; assay: Antiproliferative activity against human MCF7 cells after 5 days by microplate assay; assay type: functional, cell-based; details: MCF7, 120 h
Method in brief: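 MCF-7 cells in EMEM with sodium pyruvate, gentamycin, NaHCO3, phenol red, 10% FCS; grown 2–3 days in 96-well plates, then medium with compound (0.1% DMF in controls) for 5 days. Glutaric dialdehyde fixation, 0.02% crystal violet staining, 70% EtOH extraction, OD 578 nm. Initial density from fixed wells. IC50; mean of two independent experiments, 16–24 replicates.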

[3] = system: HL-60 (Homo sapiens); assay: Inhibition of cell growth in human HL-60 cells after 48 hrs by MTT assay; details: HL-60, 48 h
[4] = system: MDA-MB-231; assay: Antiproliferative activity against human MDA-MB-231 cells after 4 days by microplate assay; assay type: functional, cell-based; details: MDA-MB-231, 96 h
Method in brief: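 Cells grown 2–3 days in 96-well plates (37 °C, 5% CO2), medium then replaced with compound-containing medium (controls 0.1% DMF), about 4 days' exposure. Fixed with 1% glutaric dialdehyde, stained with 0.02% crystal violet for 25 min, dye extracted with 70% EtOH, OD read at 578 nm; initial density from fixed wells. IC50 from 16–24 replicates per experiment.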

[5] = system: HL-60 (Homo sapiens); assay: Induction of apoptosis in human HL-60 cells assessed as increase in caspase 9 activation at 1 uM after 24 hrs
[6] = species on record: Bos taurus; assay: Inhibition of temperature-induced tubulin polymerization of calf brain at 40 uM; design: scale not given: the % may be the effect or the level left
Method in brief: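 Calf brain tubulin purified by temperature-dependent polymerization cycles, then depolymerized at 0 °C in PEMG buffer. Supernatant preincubated 15 min at 37 °C with compound (40 µM, DMSO), chilled, and GTP added. Polymerization started by shifting from 2 °C to 37 °C, followed by absorbance at 350 nm over 20 min. Reported relative to inhibitor-free controls (100%).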

[7] = system: A-431; assay: Inhibition of cell growth in human A431 cells after 3 days by microplate assay; assay type: functional, cell-based; details: A-431, 72 h
Method in brief: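 A-431 vulva carcinoma cells, crystal violet microplate protocol as for MDA-MB 231 but with 5% FCS; 3 days' exposure, 0.1% DMF controls. Fixation with glutaric dialdehyde, 0.02% crystal violet, 70% EtOH extraction, OD 578 nm. IC50, mean of four independent experiments with 16–24 replicates ± SD.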

[8] = Antitumor activity against MXT cells xenografted B2D2F1 mouse at 10 mg/kg, sc relative to control; assay type: functional; details: route subcutaneous
Method in brief: (§1)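 Hormone-resistant MXT tumor pieces (1 mm³) transplanted into 8- to 9-week-old female B2D2F1 mice, groups of 6–8, randomly assigned. Compound given subcutaneously three times per week for two weeks. Tumor area compared with untreated controls (T/C × 100). Body weight change taken between first and last treatment day.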

[9] = system: Mus musculus; assay: Effect on body weight in MXT cells xenografted B2D2F1 mouse at 10 mg/kg, sc; assay type: functional; details: route subcutaneous
Method in brief: as §1

[10] = system: Mus musculus; assay: Effect on body weight in MXT cells xenografted B2D2F1 mouse at 30 mg/kg, sc; assay type: functional; details: route subcutaneous
Method in brief: as §1

[11] = Antitumor activity against MXT cells xenografted B2D2F1 mouse at 30 mg/kg, sc relative to control; assay type: functional; details: route subcutaneous
Method in brief: as §1

[12] = system: MDA-MB-231; assay: Cell cycle arrest in MDA-MB-231 cells by accumulation at G2/M phase at 0.1 uM after 24 hrs by flow cytometry; assay type: functional, cell-based; details: Homo sapiens
Method in brief: (§2)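 Cells grown to 70–80% confluence in flasks and exposed 24 h to compound in DMF (0.1% final), one flask per concentration. Trypsinized, fixed in ice-cold 70% EtOH, DNA extraction buffer 5 min, propidium iodide staining ≥30 min at room temperature. Flow cytometry of 8,000–15,000 events; percentages of sub-G1, G1/G0, S, G2/M cells; representative of two experiments.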

[13] = system: MDA-MB-231; assay: Cell cycle arrest in MDA-MB-231 cells by accumulation at G2/M phase at 0.5 uM after 24 hrs by flow cytometry; assay type: functional, cell-based; details: Homo sapiens
Method in brief: as §2

[14] = system: MDA-MB-231; assay: Cell cycle arrest in MDA-MB-231 cells by accumulation at G2/M phase at 1.0 uM after 24 hrs by flow cytometry; assay type: functional, cell-based; details: Homo sapiens
Method in brief: as §2

[15] = system: MDA-MB-231; assay: Cell cycle arrest in MDA-MB-231 cells by accumulation at G2/M phase at 0.01 uM after 24 hrs by flow cytometry; assay type: functional, cell-based; details: Homo sapiens
Method in brief: as §2

Row | SMILES | IC50 [2] | IC50 [4] | further results
1 | CCCCc1ccc2[nH]c(-c3ccc(C(F)(F)F)cc3)c(C=C(C#N)C#N)c2c1 | 150 nM | 56 nM | Activity [1]: Active; IC50 [3]: 70 nM; Activity [5]: Active
2 | COc1ccc(-c2[nH]c3ccccc3c2C=C(C#N)C#N)cc1 | 770 nM | 720 nM | –
3 | COc1ccc(-c2[nH]c3cc(Cl)c(C)cc3c2C=C(C#N)C#N)cc1 | 200 nM | 75 nM | –
4 | COc1cc([C@@H]2c3cc4c(cc3[C@@H](O[C@@H]3O[C@@H]5CO[C@@H](C)O[C@H]5[C@H](O)[C@H]3O)[C@H]3COC(=O)[C@H]23)OCO4)cc(OC)c1O [ETOPOSIDE] | – | – | IC50 [3]: 315 nM
5 | COc1ccc(-c2[nH]c3cc(F)ccc3c2C=O)cc1 | 43 nM | 47 nM | Activity [6]: 8%; IC50 [7]: 180 nM
6 | CCCCc1ccc2[nH]c(-c3ccc(C)cc3)c(C=C(C#N)C#N)c2c1 | 100 nM | 65 nM | –
7 | COc1ccc(-c2[nH]c3ccc(F)cc3c2C=C(C#N)C#N)cc1 | 310 nM | 400 nM | –
8 | CCCCCc1ccc2[nH]c(-c3ccc(C(F)(F)F)cc3)c(C=C(C#N)C#N)c2c1 | 100 nM | 78 nM | –
9 | COc1ccc(-c2[nH]c3ccc(OC)cc3c2C=O)cc1 | 180 nM | 260 nM | Activity [6]: 7%; IC50 [7]: 200 nM
10 | CCCCCCc1ccc2[nH]c(-c3ccc(C(F)(F)F)cc3)c(C=C(C#N)C#N)c2c1 | 68 nM | 150 nM | –
11 | CCCCc1ccc2[nH]c(-c3ccc(CC)cc3)c(C=C(C#N)C#N)c2c1 | 200 nM | 76 nM | –
12 | N#CC(C#N)=Cc1c(-c2ccccc2)[nH]c2ccccc12 | 190 nM | 430 nM | –
13 | COc1ccc2c(C=C(C#N)C#N)c(-c3ccc(C)cc3)[nH]c2c1 | 250 nM | 180 nM | –
14 | COc1ccc(-c2[nH]c3cc(F)ccc3c2C=C(C#N)C#N)cc1 | 220 nM | 280 nM | Activity [8]: 74%; Activity [9]: 3.6%; Activity [10]: 2.3%; Activity [11]: 56%
15 | COc1ccc(-c2[nH]c3ccc(C)cc3c2C=C(C#N)C#N)cc1 | 200 nM | 280 nM | –
16 | CCCCCCc1ccc2[nH]c(-c3ccc(OC)cc3)c(C=C(C#N)C#N)c2c1 | 25 nM | 46 nM | Activity [12]: Active; Activity [13]: Active; Activity [14]: Active
17 | O=Cc1c(-c2ccccc2)[nH]c2ccccc12 [2-PHENYL-1H-INDOLE-3-CARBALDEHYDE] | 650 nM | 420 nM | Activity [6]: 98%; IC50 [7]: 760 nM
18 | COc1ccc(-c2[nH]c3ccccc3c2C=O)cc1 | 180 nM | 470 nM | Activity [6]: 3%; IC50 [7]: 210 nM
19 | COc1ccc(-c2[nH]c3ccc(OC)cc3c2C=C(C#N)C#N)cc1 | 340 nM | 590 nM | –
20 | CCCc1ccc2[nH]c(-c3ccc(OC)cc3)c(C=C(C#N)C#N)c2c1 | 190 nM | 83 nM | –
21 | CCCCc1ccc2[nH]c(-c3ccc(OC)cc3)c(C=C(C#N)C#N)c2c1 | 13 nM | 26 nM | –
22 | COc1ccc(-c2[nH]c3ccc(C(C)C)cc3c2C=C(C#N)C#N)cc1 | 310 nM | 210 nM | –
23 | COc1ccc(-c2[nH]c3cc(OC)ccc3c2C=C(C#N)C#N)cc1 | 300 nM | 260 nM | –
24 | CCCCCc1ccc2[nH]c(-c3ccc(OC)cc3)c(C=C(C#N)C#N)c2c1 | 76 nM | 42 nM | Activity [1]: Active; IC50 [3]: 41 nM; Activity [5]: Active
25 | CC[C@]1(O)C[C@H]2CN(CCc3c([nH]c4ccccc34)[C@@](C(=O)OC)(c3cc4c(cc3OC)N(C=O)[C@H]3[C@@](O)(C(=O)OC)[C@H](OC(C)=O)[C@]5(CC)C=CCN6CC[C@]43[C@@H]65)C2)C1 [VINCRISTINE] | – | 4.5 nM | Activity [12]: Active; Activity [15]: Active
